The text below walks through data of ChEMBL document CHEMBL2424523, “2,3,9- and 2,3,11-trisubstituted tetrahydroprotoberberines as D2 dopaminergic ligands” (Eur J Med Chem, 2013).

Structures are written as SMILES.

For data set [1], the target named is D(1A) dopamine receptor (Rattus norvegicus, UniProt P18901). In words: Displacement of [3H]-SCH 23390 from dopamine D1 receptor in rat striatal membranes after 1 hr by liquid scintillation counting analysis. It is filed as cell membranes, Membrane. An outline of the steps: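 Striatal membranes washed twice by centrifugation at 20000g in Tris-HCl (50 mM, pH 7.4), then resuspended in Tris with 5 mM MgSO4, 0.5 mM EDTA and 0.02% ascorbate. 100 µg protein incubated 1 h at 25 °C with 0.25 nM [3H]SCH 23390. Nonspecific binding defined with 30 µM SK&F 38393. Filtered on GF/B, scintillation counted. Mean ± SEM of 3-5 experiments.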
(In general: Loss of bound radioactivity is the signal in a displacement assay; it reports binding, not function.)

The nature of data set [2]: Cytotoxicity against human neutrophil assessed as cell viability at 3 uM after 24 hrs by MTT assay. The format is cell-based. Summed up: (§1)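 Human peripheral blood neutrophils isolated from healthy-donor buffy coats by Ficoll-Hypaque, plated at 2 x 10^5 cells/mL in RPMI. Concentrations chosen from D2 Ki. Incubated 24 h at 37 °C, 5% CO2. MTT (1 mg/mL solution) added for 60 min, formazan dissolved in DMSO, absorbance read at 570/630 nm. Mean ± SEM, n=3.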
(In general: Tetrazolium assays rely on reduction of a dye to a coloured formazan, in cell work by metabolically active cells.)

For data set [3], the target named is D(2) dopamine receptor (Rattus norvegicus, UniProt P61169). The experiment in a line: Displacement of [3H]-raclopride from dopamine D2 receptor in rat striatal membranes after 1 hr by liquid scintillation counting analysis. It is filed as cell membranes, Membrane. Summed up: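 200 µg protein incubated 1 h at 25 °C with 0.5 nM [3H]raclopride. Nonspecific binding defined with 50 µM apomorphine. GF/B filtration, scintillation counting. Mean ± SEM of 3-5 experiments.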

Data set [4] is filed under the species Rattus norvegicus. The experiment in a line: Selectivity ratio of Ki for dopamine D1 receptor in rat striatal membranes to Ki for dopamine D2 receptor in rat striatal membranes. The format is cell membranes. As to conditions: Membrane; call rule not given here. Summed up: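 Ratio Ki(D1)/Ki(D2) from striatal membrane displacement assays: [3H]SCH 23390 at 0.25 nM (D1) and [3H]raclopride at 0.5 nM (D2), each incubated 1 h at 25 °C, with filtration and scintillation counting. Ki data are from 3-5 experiments.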

Data set [5] can be described thus: Cytotoxicity against human neutrophil assessed as cell viability at 100 uM after 24 hrs by MTT assay. The format is cell-based. Summed up:
as §1

A short description of data set [6]: Cytotoxicity against human neutrophil assessed as cell viability at 10 uM after 24 hrs by MTT assay. It is filed as cell-based. An outline of the steps:
as §1

Data set [7] in a line: Cytotoxicity against human neutrophil assessed as cell survival at 0.1 uM after 24 hrs by annexin V-FITC/propidium iodide staining-based flow cytometric analysis. Summed up:
(§2)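 Freshly isolated human blood neutrophils (Ficoll-Hypaque, healthy-donor buffy coats) at 2 x 10^6 cells/mL in supplemented RPMI. Cultured 24 h at 37 °C, 5% CO2, with or without compound. Annexin V-FITC/PI flow cytometry on 1 x 10^4 cells. Early apoptotic = annexin V+/PI−, late apoptotic/necrotic = V+/PI+, viable = V−/PI−. Mean ± SEM, n=3.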
A general note: A flow cytometer gives signals particle by particle.

Data set [8] in a line: Induction of apoptosis in human neutrophil at 0.1 uM after 24 hrs by annexin V-FITC/propidium iodide staining-based flow cytometric analysis. It is filed as cell-based. Summed up: as §2
Data set [9] is described as follows: Cytotoxicity against human neutrophil assessed as cell viability at 0.1 uM after 24 hrs by MTT assay. It is filed as cell-based. Summed up:
as §1

A short description of data set [10]: Cytotoxicity against human neutrophil assessed as cell viability at 0.3 uM after 24 hrs by MTT assay. The format is cell-based. An outline of the steps: as §1

D(2) dopamine receptor, sequence (P61169 whole entry): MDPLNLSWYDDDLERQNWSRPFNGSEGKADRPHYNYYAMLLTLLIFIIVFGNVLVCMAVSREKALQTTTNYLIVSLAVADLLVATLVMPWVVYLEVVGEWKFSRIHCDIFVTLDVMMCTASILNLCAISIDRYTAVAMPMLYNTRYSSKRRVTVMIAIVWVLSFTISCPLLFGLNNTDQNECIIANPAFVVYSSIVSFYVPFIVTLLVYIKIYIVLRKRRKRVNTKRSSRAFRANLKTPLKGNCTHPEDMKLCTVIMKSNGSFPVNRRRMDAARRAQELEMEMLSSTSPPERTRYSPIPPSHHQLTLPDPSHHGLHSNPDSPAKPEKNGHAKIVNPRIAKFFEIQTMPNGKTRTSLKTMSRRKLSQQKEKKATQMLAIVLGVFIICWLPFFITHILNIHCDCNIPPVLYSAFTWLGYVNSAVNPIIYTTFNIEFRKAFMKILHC
D(1A) dopamine receptor, sequence (P18901 whole entry): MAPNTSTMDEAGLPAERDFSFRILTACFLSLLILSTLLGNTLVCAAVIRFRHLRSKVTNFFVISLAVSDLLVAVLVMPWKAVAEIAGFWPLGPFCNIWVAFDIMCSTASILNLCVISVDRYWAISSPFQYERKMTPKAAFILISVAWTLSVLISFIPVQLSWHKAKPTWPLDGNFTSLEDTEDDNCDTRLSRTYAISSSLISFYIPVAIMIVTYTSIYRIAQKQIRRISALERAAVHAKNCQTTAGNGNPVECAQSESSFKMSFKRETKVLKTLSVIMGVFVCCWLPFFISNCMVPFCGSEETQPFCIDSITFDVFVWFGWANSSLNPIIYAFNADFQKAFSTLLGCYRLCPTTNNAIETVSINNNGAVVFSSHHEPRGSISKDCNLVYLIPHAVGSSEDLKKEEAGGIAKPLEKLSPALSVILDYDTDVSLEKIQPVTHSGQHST

For the compound `COc1ccc2c(c1)CC1c3cc(OC)c(Cl)cc3CCN1C2` (configuration not stated), the Ki in [1] (read-out: Ki) is 1810 nM; in data set [1] (read-out: pKi (converted)), 1740 nM; in data set [3] (read-out: Ki), 2050 nM. The Activity entry in data set [2] is “Non-toxic”. Moreover, the Ratio Ki in [4] came to 0.9.

On to `COc1ccc2c(c1)CC1c3cc4c(cc3CCN1C2)OCO4` (configuration not stated), for which the Ki in data set [1] (read-out: Ki) was 2370 nM; in data set [1] (read-out: pKi (converted)), 1700 nM; in [3] (read-out: Ki), 1330 nM; in data set [3] (read-out: pKi (converted)), 1150 nM. In addition, the Activity result in data set [2] is reported as “Non-toxic”. The Ratio Ki in data set [4] stood at 1.8.

With `COc1ccc2c(c1)CC1c3cc(OCc4ccccc4)c(OCc4ccccc4)cc3CCN1C2` (configuration not stated), in [5], the Activity entry is “Non-toxic”. Besides, the Ki in data set [1] (read-out: Ki) was 40600 nM; in data set [3] (read-out: Ki) it was 40900 nM; in [3] (read-out: pKi (converted)), 41700 nM. The Ratio Ki in data set [4] came out at 1.

Take `COc1cc2c(cc1OC)C1Cc3cccc(OC)c3CN1CC2` (configuration not stated): the Ki in data set [1] (read-out: Ki) is 3930 nM; in data set [1] (read-out: pKi (converted)), 3630 nM; in data set [3] (read-out: Ki) it was 393 nM; in data set [3] (read-out: pKi (converted)), 363 nM. Besides, the Activity result in [2] was “Non-toxic”. Besides, in [4], the Ratio Ki turned out to be 10.

Take `COc1ccc2c(c1)CC1c3cc(OC)c(OC)cc3CCN1C2` (configuration not stated): the Activity result in [6] is given as “Non-toxic”. Moreover, the Ki was 4310 nM in data set [1] (read-out: Ki), 4170 nM in [1] (read-out: pKi (converted)), 8540 nM in data set [3] (read-out: Ki) and 5130 nM in [3] (read-out: pKi (converted)). In addition, in data set [4], the Ratio Ki was 0.5.

As to `Oc1cccc2c1CN1CCc3cc4c(cc3C1C2)OCO4` (configuration not stated), the Activity entry in [7], in [8] and in data set [9] was “Non-toxic” in each case. In addition, the Ki was 344 nM in data set [1] (read-out: Ki), 339 nM in data set [1] (read-out: pKi (converted)), 35 nM in [3] (read-out: Ki) and 28.2 nM in [3] (read-out: pKi (converted)). Besides, in [4], the Ratio Ki was found to be 10.

For the compound `COc1ccc2c(c1)CC1c3cc(O)c(O)cc3CCN1C2` (configuration not stated), the Activity result in data set [7], in [8] and in data set [9] was “Non-toxic” each time. In addition, the Ki is 1110 nM in [1] (read-out: Ki), 955 nM in [1] (read-out: pKi (converted)), 78 nM in data set [3] (read-out: Ki) and 74.1 nM in data set [3] (read-out: pKi (converted)). The Ratio Ki in data set [4] was 14.2.

For `Oc1ccc2c(c1)CC1c3cc(O)c(O)cc3CCN1C2` (configuration not stated), the Ki is 2960 nM in data set [1] (read-out: Ki), 2630 nM in [1] (read-out: pKi (converted)), 396 nM in [3] (read-out: Ki) and 389 nM in data set [3] (read-out: pKi (converted)). The Activity result in [2] is reported as “Non-toxic”. For the same compound, in data set [4], the Ratio Ki came to 7.5.

For the compound `Oc1ccc2c(c1)CC1c3cc(O)c(Cl)cc3CCN1C2` (configuration not stated), in data set [10], the Activity result is recorded as “Non-toxic”. The Ki in [1] (read-out: Ki) is 107 nM; in data set [3] (read-out: Ki) it was 188 nM. Moreover, the Ratio Ki in [4] is 0.6.

For `Oc1ccc2c(c1)CC1c3cc4c(cc3CCN1C2)OCO4` (configuration not stated), the Activity result in [6] is “Non-toxic”. Besides, the Ki in data set [1] (read-out: Ki) was 33000 nM; in data set [1] (read-out: pKi (converted)) it was 32400 nM; in data set [3] (read-out: Ki) it was 7510 nM; in [3] (read-out: pKi (converted)), 6920 nM. The Ratio Ki in data set [4] turned out to be 4.4.

As for `Oc1cc2c(cc1O)C1Cc3cccc(O)c3CN1CC2` (configuration not stated), the Activity result in data set [7], in [8] and in [9] was “Non-toxic” throughout. Also, the Ki was 3780 nM in data set [1] (read-out: Ki), 3470 nM in data set [1] (read-out: pKi (converted)), 93 nM in [3] (read-out: Ki) and 85.1 nM in data set [3] (read-out: pKi (converted)).
